Laboratory results reported in ChEMBL document CHEMBL3994605, “Synthesis and biological evaluation of curcumin inspired indole analogues as tubulin polymerization inhibitors” (Eur J Med Chem, 2017).
Where a name gives a salt, the structure may show the parent alone.

Legend:
BT-549 [1] = experiment: Antiproliferative activity against human BT549 cells after 48 hrs by MTT assay; type: functional, cell-based; conditions: BT-549, 48 h
Method in brief: (§1)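 MTT read-out. Cells were seeded at 5 × 10^3 per well in DMEM or RPMI with 10% FBS and grown 24 h at 37 °C in CO2. Compound dilutions in medium, with vehicle control, were then added for 48 h. MTT (0.5 mg/mL in medium) was given for 4 h, formazan was dissolved in DMSO, and A570 was read. IC50 was taken from concentration–response curves as mean ± SD of three experiments run in triplicate.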

A549 = experiment: Antiproliferative activity against human A549 cells after 48 hrs by MTT assay; type: functional, cell-based; conditions: A549, 48 h; method in brief: as §1
MDA-MB-231 [2] = experiment: Antiproliferative activity against human MDA-MB-231 cells after 48 hrs by MTT assay; type: functional, cell-based; conditions: MDA-MB-231, 48 h; method in brief: as §1
4T1 = experiment: Antiproliferative activity against mouse 4T1 cells after 48 hrs by MTT assay; type: functional, cell-based; conditions: 4T1, 48 h; method in brief: as §1
PC-3 [3] = experiment: Antiproliferative activity against human PC3 cells after 48 hrs by MTT assay; type: functional, cell-based; conditions: PC-3, 48 h; method in brief: as §1
DU-145 [4] = experiment: Antiproliferative activity against human DU145 cells after 48 hrs by MTT assay; type: functional, cell-based; conditions: DU-145, 48 h; method in brief: as §1
HGC-27 = experiment: Antiproliferative activity against human HGC27 cells after 48 hrs by MTT assay; type: functional, cell-based; conditions: HGC-27, 48 h; method in brief: as §1
HeLa = experiment: Antiproliferative activity against human HeLa cells after 48 hrs by MTT assay; type: functional, cell-based; method in brief: as §1
MDA-MB-231 [5] = experiment: Potency index, ratio of curcumin IC50 to compound IC50 for human MDA-MB-231 cells; type: functional
BT-549 [6] = experiment: Potency index, ratio of curcumin IC50 to compound IC50 for human BT549 cells; type: functional
PC-3 [7] = experiment: Potency index, ratio of curcumin IC50 to compound IC50 for human PC3 cells; type: functional
DU-145 [8] = experiment: Potency index, ratio of curcumin IC50 to compound IC50 for human DU145 cells; type: functional
Sus scrofa = species: Sus scrofa; experiment: Inhibition of porcine brain tubulin polymerization assessed as reduction in incorporation of fluorescent reporter at 10 uM by fluorescence based assay relative to control
Method in brief: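 Cell-free mix contained porcine brain tubulin (2 mg/mL) in 80 mM PIPES pH 6.9 with 2.0 mM MgCl2, 0.5 mM EGTA, 1.0 mM GTP and glycerol, with or without compound. Polymerization was tracked as a time-dependent fluorescence rise from reporter incorporation (ex 360, em 440 nm), with nocodazole as positive control. Inhibition was scored versus the untreated control. For IC50, the concentration giving 50% inhibition of assembly was used.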

| Compound | IC50 (BT-549 [1]) [µM] | IC50 (A549) [µM] | IC50 (MDA-MB-231 [2]) [µM] | IC50 (4T1) [µM] | IC50 (PC-3 [3]) [µM] | IC50 (DU-145 [4]) [µM] | IC50 (HeLa) [µM] | inhibition (Sus scrofa) [%] | IC50 (HGC-27) [µM] | Ratio IC50 (MDA-MB-231 [5]) | Ratio IC50 (BT-549 [6]) | Ratio IC50 (PC-3 [7]) | Ratio IC50 (DU-145 [8]) |
| --- | --- | --- | --- | --- | --- | --- | --- | --- | --- | --- | --- | --- | --- |
| COc1cc(OC)c(/C=C/C(=O)/C=C/c2cn(Cc3ccc(C(F)(F)F)cc3)c3ccccc23)c(OC)c1 | > 50 | > 50 | > 50 | > 50 | > 50 | > 50 | > 50 |  | > 50 |  |  |  |  |
| COc1cc(OC)c(/C=C/C(=O)/C=C/c2cn(Cc3ccc(Cl)cc3)c3ccccc23)c(OC)c1 | > 50 | > 50 | > 50 | > 50 | > 50 | > 50 | 40.9 |  | > 50 |  |  |  |  |
| COc1cc(OC)c(/C=C/C(=O)/C=C/c2cn(Cc3cccc(F)c3)c3ccccc23)c(OC)c1 | > 50 | > 50 | > 50 | > 50 | > 50 | > 50 | 40.1 |  | > 50 |  |  |  |  |
| O=C(/C=C/c1ccc(Cl)cc1)/C=C/c1cn(Cc2ccccc2)c2ccccc12 | > 50 | > 50 | > 50 | > 50 | > 50 | > 50 | > 50 |  | > 50 |  |  |  |  |
| COc1ccc(/C=C/C(=O)/C=C/c2cn(Cc3ccc(C(F)(F)F)cc3)c3ccccc23)cc1 | > 50 | > 50 | > 50 | > 50 | > 50 | > 50 | > 50 |  | > 50 |  |  |  |  |
| COc1ccc(OC)c(/C=C/C(=O)/C=C/c2cn(Cc3ccccc3)c3ccccc23)c1 | > 50 | > 50 | > 50 | > 50 | > 50 | > 50 | > 50 |  | > 50 |  |  |  |  |
| COc1cc(OC)c(/C=C/C(=O)/C=C/c2cn(Cc3ccc(F)cc3)c3ccccc23)c(OC)c1 | > 50 | > 50 | > 50 | > 50 | > 50 | > 50 | > 50 |  | 50.8 |  |  |  |  |
| COc1ccc(/C=C/C(=O)/C=C/c2cn(Cc3ccc(F)cc3)c3ccccc23)cc1 | > 50 | > 50 | > 50 | > 50 | > 50 | > 50 | > 50 |  | > 50 |  |  |  |  |
| COc1ccc(OC)c(/C=C/C(=O)/C=C/c2cn(Cc3ccc(C(F)(F)F)cc3)c3ccccc23)c1 | > 50 | > 50 | > 50 | > 50 | > 50 | > 50 | > 50 |  | > 50 |  |  |  |  |
| COc1ccc(/C=C/C(=O)/C=C/c2cn(Cc3ccc(Cl)cc3)c3ccccc23)cc1 | 50.4 | > 50 | > 50 | > 50 | > 50 | > 50 | 50 |  | > 50 |  |  |  |  |
| COc1cc(OC)c(/C=C/C(=O)/C=C/c2cn(Cc3ccccc3)c3ccccc23)c(OC)c1 | > 50 | > 50 | > 50 | > 50 | > 50 | > 50 | 50.1 |  | > 50 |  |  |  |  |

More lines, in order of falling IC50 (BT-549 [1]), values ahead:

| IC50 (BT-549 [1]) [µM] | IC50 (A549) [µM] | IC50 (MDA-MB-231 [2]) [µM] | IC50 (4T1) [µM] | IC50 (PC-3 [3]) [µM] | IC50 (DU-145 [4]) [µM] | IC50 (HeLa) [µM] | inhibition (Sus scrofa) [%] | Compound | IC50 (HGC-27) [µM] | Ratio IC50 (MDA-MB-231 [5]) | Ratio IC50 (BT-549 [6]) | Ratio IC50 (PC-3 [7]) | Ratio IC50 (DU-145 [8]) |
| --- | --- | --- | --- | --- | --- | --- | --- | --- | --- | --- | --- | --- | --- |
| 50.1 | > 50 | > 50 | > 50 | > 50 | > 50 | 50.5 |  | COc1ccc(/C=C/C(=O)/C=C/c2cn(Cc3ccc(OC(F)(F)F)cc3)c3ccccc23)cc1OC | > 50 |  |  |  |  |
| 50.1 | > 50 | > 50 | > 50 | > 50 | > 50 | 50.9 |  | COc1ccc(OC)c(/C=C/C(=O)/C=C/c2cn(Cc3ccc(F)cc3)c3ccccc23)c1 | > 50 |  |  |  |  |
| 40.6 | > 50 | > 50 | 40.8 | > 50 | > 50 | 50.1 |  | COc1cc(OC)c(OC)cc1/C=C/C(=O)/C=C/c1cn(Cc2ccccc2)c2ccccc12 | > 50 |  |  |  |  |
| 40.4 | > 50 | > 50 | > 50 | > 50 | > 50 | > 50 |  | COc1ccc(/C=C/C(=O)/C=C/c2cn(Cc3cccc(F)c3)c3ccccc23)cc1 | > 50 |  |  |  |  |
| 40.1 | > 50 | > 50 | 50.2 | > 50 | > 50 | > 50 |  | COc1ccc(/C=C/C(=O)/C=C/c2cn(Cc3ccccc3)c3ccccc23)cc1 | > 50 |  |  |  |  |
| 31.4 | 45.1 | 32 | 21.6 | 3.51 | 13.6 |  |  | COc1ccc(/C=C/C(=O)/C=C/c2c[nH]c3ccccc23)cc1 | 24 |  |  |  |  |
| 30.1 | > 50 | 50.2 | 40.2 | > 50 | > 50 | 25.2 |  | O=C(/C=C/c1ccc(Cl)cc1)/C=C/c1c[nH]c2ccccc12 | 50 |  |  |  |  |
| 30.1 | > 50 | > 50 | 40 | > 50 | > 50 | > 50 |  | COc1ccc(/C=C/C(=O)/C=C/c2cn(Cc3ccc(F)cc3)c3ccccc23)cc1OC | 50.3 |  |  |  |  |
| 25.2 | > 50 | > 50 | 25.9 | > 50 | > 50 | 50.6 |  | COc1cc(OC)c(OC)cc1/C=C/C(=O)/C=C/c1cn(Cc2ccc(C(F)(F)F)cc2)c2ccccc12 | 40.1 |  |  |  |  |
| 25.1 | 50.1 | > 50 | 25.2 | > 50 | > 50 | 30.7 |  | COc1cc(OC)c(OC)cc1/C=C/C(=O)/C=C/c1cn(Cc2ccc(F)cc2)c2ccccc12 | 40.2 |  |  |  |  |
| 24.9 |  | 15.8 |  | 12.2 | 28.4 | 25.4 |  | COc1cc(/C=C/C(=O)CC(=O)/C=C/c2ccc(O)c(OC)c2)ccc1O [CURCUMIN] |  |  |  |  |  |
| 10.5 |  | 46.4 | 13.9 | 3.12 |  |  |  | COc1cc(OC)c(/C=C/C(=O)/C=C/c2c[nH]c3ccccc23)c(OC)c1 |  | 0.3 | 2.4 | 3.9 |  |
| 4.69 | 30.2 | 15.7 | 21.9 | 5.52 | 13.3 | 6.44 | 39.7 | COc1ccc(/C=C/C(=O)/C=C/c2c[nH]c3ccccc23)cc1OC | 7.45 | 1 | 5.3 | 2.2 | 2.1 |
| 0.0547 | 0.172 | 0.117 |  | 0.0276 | 0.0723 |  |  | CC[C@]1(O)C[C@H]2CN(CCc3c([nH]c4ccccc34)[C@@](C(=O)OC)(c3cc4c(cc3OC)N(C=O)[C@H]3[C@@](O)(C(=O)OC)[C@H](OC(C)=O)[C@]5(CC)C=CCN6CC[C@]43[C@@H]65)C2)C1 [VINCRISTINE SULFATE] |  |  |  |  |  |
